The values that follow come from ChEMBL document CHEMBL4765291, “Design, synthesis and biological evaluation of novel 3,4-dihydro-2(1H)-quinolinone derivatives as potential chitin synthase inhibitors and antifungal agents” (Eur J Med Chem, 2020).

Values after ≈ are worked out from the molar mass of the structure shown.

The term inhibition denotes the change of the read-out against control, counted positive when it falls. Broadly, the IC50 is the point on the concentration scale where inhibition reaches its midpoint. A higher IC50 goes with lower potency. One may read the MIC as the least concentration at which growth counts as inhibited. A higher MIC goes with a need for much substance.

One assay deals with Aspergillus flavus. As to the kind of experiment: Synergistic antifungal activity against Aspergillus flavus ATCC 16870 assessed as fractional inhibitory concentration index in presence of Polyoxin B by two-fold broth dilution checkerboard method. The format is functional.
Settings: not given
In outline: (§1)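 Checkerboard combined with two-fold broth dilution, pairing test compound with fluconazole or polyoxin B. FIC index = (MIC A combined/MIC A alone) + (MIC B combined/MIC B alone); >2 antagonistic, 1–2 additive, ≤1 synergistic. Three independent repeats.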
Background: Dilution methods test growth across graded concentrations, often in twofold steps.
With `COc1ccccc1NC(=O)/C=C/C(=O)NC1Cc2ccccc2NC1=O` (stereo unspecified), the “fractional inhibitory concentration index (FICI)” value was 0.75.

For another assay, the system named is Cryptococcus neoformans. Briefly: Synergistic antifungal activity against Cryptococcus neoformans ATCC 32719 assessed as fractional inhibitory concentration index in presence of Polyoxin B by checkerboard method. The format is functional.
Settings: not given
In outline: as §1
In the case of `COc1ccccc1NC(=O)/C=C/C(=O)NC1Cc2ccccc2NC1=O` (stereo unspecified), the “fractional inhibitory concentration index (FICI)” value stood at 1.

A further assay has as its system Candida albicans. As to the kind of experiment: Synergistic antifungal activity against Candida albicans ATCC 90023 assessed as fractional inhibitory concentration index in presence of Polyoxin B by checkerboard method. The format is functional.
Settings: not given
The method in brief: as §1
As for `COc1ccccc1NC(=O)/C=C/C(=O)NC1Cc2ccccc2NC1=O` (stereo unspecified), the “fractional inhibitory concentration index (FICI)” value stood at 0.375.

A further assay relates to Candida albicans. Briefly: Synergistic antifungal activity against Candida albicans ATCC 76615 assessed as fractional inhibitory concentration index in presence of Polyoxin B by checkerboard method. The format is functional.
Settings: not given
In outline: as §1
Take `COc1ccccc1NC(=O)/C=C/C(=O)NC1Cc2ccccc2NC1=O` (stereo unspecified): the “fractional inhibitory concentration index (FICI)” value came out at 0.5.

The test system of the next assay is Aspergillus fumigatus. Briefly: Synergistic antifungal activity against Aspergillus fumigatus GIMCC 3.19 assessed as fractional inhibitory concentration index in presence of Polyoxin B by checkerboard method. The format is functional.
Settings: not given
The method in brief:
as §1
Consider `COc1ccccc1NC(=O)/C=C/C(=O)NC1Cc2ccccc2NC1=O` (stereo unspecified), for which the “fractional inhibitory concentration index (FICI)” value worked out at 0.375.

A further assay concerns Aspergillus flavus. Briefly: Synergistic antifungal activity against Aspergillus flavus ATCC 16870 assessed as fractional inhibitory concentration index in presence of fluconazole by checkerboard method.
Settings: not given
The format is functional. In outline: as §1
Consider `COc1ccccc1NC(=O)/C=C/C(=O)NC1Cc2ccccc2NC1=O` (stereo unspecified), for which the “fractional inhibitory concentration index (FICI)” value was 1.

The next assay deals with Cryptococcus neoformans. Briefly: Synergistic antifungal activity against Cryptococcus neoformans ATCC 32719 assessed as fractional inhibitory concentration index in presence of fluconazole by checkerboard method. In kind it is functional.
Settings: not given
The method in brief: as §1
Consider `COc1ccccc1NC(=O)/C=C/C(=O)NC1Cc2ccccc2NC1=O` (stereo unspecified), for which the “fractional inhibitory concentration index (FICI)” value is listed as 0.5.

The next assay deals with Candida albicans. As to the kind of experiment: Synergistic antifungal activity against Candida albicans ATCC 90023 assessed as fractional inhibitory concentration index in presence of fluconazole by checkerboard method. The format is functional.
Settings: not given
In outline:
as §1
As for `COc1ccccc1NC(=O)/C=C/C(=O)NC1Cc2ccccc2NC1=O` (stereo unspecified), the “fractional inhibitory concentration index (FICI)” value came out at 0.5.

In the next assay the test system is Candida albicans. As to the kind of experiment: Synergistic antifungal activity against Candida albicans ATCC 76615 assessed as fractional inhibitory concentration index in presence of fluconazole by checkerboard method. In kind it is functional.
Settings: not given
In outline:
as §1
Consider `COc1ccccc1NC(=O)/C=C/C(=O)NC1Cc2ccccc2NC1=O` (stereo unspecified), for which the “fractional inhibitory concentration index (FICI)” value was 0.75.

The subject of a further assay is Aspergillus fumigatus. As to the kind of experiment: Synergistic antifungal activity against Aspergillus fumigatus GIMCC 3.19 assessed as fractional inhibitory concentration index in presence of fluconazole by checkerboard method. In kind it is functional.
Settings: not given
In outline:
as §1
In the case of `COc1ccccc1NC(=O)/C=C/C(=O)NC1Cc2ccccc2NC1=O` (stereo unspecified), the “fractional inhibitory concentration index (FICI)” value turned out to be 0.375.

Another assay has as its system Candida tropicalis. As to the kind of experiment: Inhibition of Candida tropicalis ATCC 750 chitin synthase at 300 ug/ml using UDP-GlcNAc as substrate relative to control. The following applies: dose 300.0 µg/ml. In outline:
(§2)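 Chitin synthase prepared from C. tropicalis ATCC 750 by low- and high-speed centrifugation. DMSO stocks (10 mg/mL) diluted in 50 mM Tris-HCl pH 7.5; test concentrations 300–9.375 µg/mL. Chitin synthesized in WGA-coated wells, bound with WGA-HRP, washed, developed with TMB/H2O2, stopped with 2 M H2SO4, OD read. Duplicate; polyoxin B positive control.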
For the molecule `COc1ccccc1NC(=O)/C=C/C(=O)NC1Cc2ccccc2NC1=O` (stereo unspecified), the inhibition was found to be 82.3%.
`O=C(/C=C/C(=O)NC1Cc2ccccc2NC1=O)Nc1ccc(F)c(F)c1` (stereo unspecified): the inhibition was 66.5%.

System in the next assay: not listed separately
Briefly: Inhibition of Candida tropicalis ATCC 750 chitin synthase using UDP-GlcNAc as substrate.
Settings: not given
The method in brief: as §2
Regarding `COc1ccccc1NC(=O)/C=C/C(=O)NC1Cc2ccccc2NC1=O` (stereo unspecified), the IC50 came out at 160 µM.
As for `O=C(/C=C/C(=O)NC1Cc2ccccc2NC1=O)Nc1ccc(F)c(F)c1` (stereo unspecified), the IC50 turned out to be 340 µM.

Another assay deals with Candida albicans. As to the kind of experiment: Antifungal activity against Candida albicans ATCC 90023 incubated for 48 hrs by two-fold broth dilution analysis.
Settings: not given
The format is functional. The method in brief:
(§3)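 Stock solutions in DMSO, diluted to 0.25–512 µg/mL; two-fold serial broth dilution in 96-well plates. Fungi grown on modified Sabouraud chloramphenicol agar (1% peptone, 2% glucose, […]). Incubated 48 h at 37 °C, then MIC (µg/mL) recorded. Fluconazole and polyoxin B as positive controls; each group tested in triplicate.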
The molecule `COc1ccccc1NC(=O)/C=C/C(=O)NC1Cc2ccccc2NC1=O` (stereo unspecified) came in with an MIC of 1 µg/mL (≈ 2.74 µM).
The same measure, in the same setting: the figure for `O=C(/C=C/C(=O)NC1Cc2ccccc2NC1=O)Nc1ccc(F)c(F)c1` (stereo unspecified) is 2 µg/mL (≈ 5.39 µM).

The test system of another assay is Cryptococcus neoformans. As to the kind of experiment: Antifungal activity against Cryptococcus neoformans ATCC 32719 incubated for 48 hrs by two-fold broth dilution analysis. The format is functional.
Settings: not given
The method in brief: as §3
In turn, `COc1ccccc1NC(=O)/C=C/C(=O)NC1Cc2ccccc2NC1=O` (stereo unspecified) registered an MIC of 8 µg/mL (≈ 21.9 µM).
`O=C(/C=C/C(=O)NC1Cc2ccccc2NC1=O)Nc1ccc(F)c(F)c1` (stereo unspecified): the MIC is 16 µg/mL (≈ 43.1 µM).

The next assay concerns Aspergillus flavus. As to the kind of experiment: Antifungal activity against Aspergillus flavus ATCC 16870 incubated for 48 hrs by two-fold broth dilution analysis. In kind it is functional.
Settings: not given
The method in brief: as §3
Turning to `COc1ccccc1NC(=O)/C=C/C(=O)NC1Cc2ccccc2NC1=O` (stereo unspecified), the lowest concentration to inhibit growth (MIC) was 2 µg/mL (≈ 5.47 µM).
Consider `O=C(/C=C/C(=O)NC1Cc2ccccc2NC1=O)Nc1ccc(F)c(F)c1` (stereo unspecified), for which the MIC is 8 µg/mL (≈ 21.5 µM).

Another assay has as its system Staphylococcus aureus. Briefly: Antibacterial activity against methicillin-resistant Staphylococcus aureus N. 315. The format is functional.
Settings: not given
In outline:
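Two-fold serial broth dilution in 96-well plates per national clinical standard; beef extract peptone medium (1% peptone, 0.3% beef extract, 0.5% NaCl, […]). Compounds from DMSO stock diluted to test concentrations; incubation 18–24 h. MIC recorded; each group tested independently in triplicate.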
`COc1ccccc1NC(=O)/C=C/C(=O)NC1Cc2ccccc2NC1=O` (stereo unspecified) had an MIC of 256 µg/mL (≈ 701 µM).
On the same count and under the same terms, with `O=C(/C=C/C(=O)NC1Cc2ccccc2NC1=O)Nc1ccc(F)c(F)c1` (stereo unspecified) the figure was 512 µg/mL (≈ 1380 µM).

A further assay has as its system Candida albicans. Briefly: Antifungal activity against Candida albicans ATCC 76615 incubated for 48 hrs by two-fold broth dilution analysis. In kind it is functional.
Settings: not given
In outline:
as §3
On to `COc1ccccc1NC(=O)/C=C/C(=O)NC1Cc2ccccc2NC1=O` (stereo unspecified), for which the MIC is 1 µg/mL (≈ 2.74 µM).
Molecule `O=C(/C=C/C(=O)NC1Cc2ccccc2NC1=O)Nc1ccc(F)c(F)c1` (stereo unspecified) came in with an MIC of 4 µg/mL (≈ 10.8 µM).

The next assay relates to Aspergillus fumigatus. Briefly: Antifungal activity against Aspergillus fumigatus GIMCC 3.19 incubated for 48 hrs by two-fold broth dilution analysis.
Settings: not given
The format is functional. In outline:
as §3
In turn, `COc1ccccc1NC(=O)/C=C/C(=O)NC1Cc2ccccc2NC1=O` (stereo unspecified) yielded an MIC of 4 µg/mL (≈ 10.9 µM).
The molecule `O=C(/C=C/C(=O)NC1Cc2ccccc2NC1=O)Nc1ccc(F)c(F)c1` (stereo unspecified) returned an MIC of 8 µg/mL (≈ 21.5 µM).

In another assay the test system is Staphylococcus aureus. Briefly: Antibacterial activity against Staphylococcus aureus ATCC 25923.
Settings: not given
In kind it is functional. In outline: (§4)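 Two-fold serial broth dilution in 96-well plates following National Committee standards; compounds tested at different concentrations. Medium: beef extract peptone (1% peptone, 0.3% beef extract, 0.5% NaCl). Incubation 18–24 h. MIC recorded; streptomycin and norfloxacin as control drugs; each group tested in triplicate.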
Turning to `COc1ccccc1NC(=O)/C=C/C(=O)NC1Cc2ccccc2NC1=O` (stereo unspecified), the MIC is 128 µg/mL (≈ 350 µM).
For `O=C(/C=C/C(=O)NC1Cc2ccccc2NC1=O)Nc1ccc(F)c(F)c1` (stereo unspecified), the lowest concentration to inhibit growth (MIC) was 256 µg/mL (≈ 689 µM).

Another assay deals with Bacillus subtilis. As to the kind of experiment: Antibacterial activity against Bacillus subtilis ATCC 6633. In kind it is functional.
Settings: not given
The method in brief:
as §4
The molecule `COc1ccccc1NC(=O)/C=C/C(=O)NC1Cc2ccccc2NC1=O` (stereo unspecified) returned an MIC of 256 µg/mL (≈ 701 µM).
The same measure, in the same setting: the figure for `O=C(/C=C/C(=O)NC1Cc2ccccc2NC1=O)Nc1ccc(F)c(F)c1` (stereo unspecified) is 512 µg/mL (≈ 1380 µM).

The next assay has as its system Pseudomonas aeruginosa. Briefly: Antibacterial activity against Pseudomonas aeruginosa ATCC 9027.
Settings: not given
The format is functional. The method in brief: as §4
On to `COc1ccccc1NC(=O)/C=C/C(=O)NC1Cc2ccccc2NC1=O` (stereo unspecified), for which the MIC was 512 µg/mL (≈ 1400 µM).
The same measure, in the same setting: with `O=C(/C=C/C(=O)NC1Cc2ccccc2NC1=O)Nc1ccc(F)c(F)c1` (stereo unspecified) the figure was 512 µg/mL (≈ 1380 µM).

The test system of the next assay is Proteus vulgaris. Briefly: Antibacterial activity against Bacillus proteus ATCC 8427.
Settings: not given
In kind it is functional. In outline:
as §4
`COc1ccccc1NC(=O)/C=C/C(=O)NC1Cc2ccccc2NC1=O` (stereo unspecified) gave an MIC of 256 µg/mL (≈ 701 µM).
`O=C(/C=C/C(=O)NC1Cc2ccccc2NC1=O)Nc1ccc(F)c(F)c1` (stereo unspecified) had an MIC of 512 µg/mL (≈ 1380 µM).

A further assay has as its system Escherichia coli. Briefly: Antibacterial activity against Escherichia coli JM 109.
Settings: not given
In turn, `COc1ccccc1NC(=O)/C=C/C(=O)NC1Cc2ccccc2NC1=O` (stereo unspecified) came in with an MIC of 256 µg/mL (≈ 701 µM).
Consider `O=C(/C=C/C(=O)NC1Cc2ccccc2NC1=O)Nc1ccc(F)c(F)c1` (stereo unspecified), for which the MIC was found to be 512 µg/mL (≈ 1380 µM).
